pKi: −log10 of the molar value. Activity calls are given as the source filed them. The rule behind the calls is not given here.
Tests used:
[1] = Inhibition of beta-lactamase VIM2 (unknown origin) expressed in Escherichia coli BL21(DE3) using imipenem as substrate by measuring substrate hydrolysis at 100 uM by spectrophotometric analysis
In short: (§1)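 Purified enzyme (overproduced in E. coli BL21(DE3), pET-9a; ion-exchange and gel filtration), 1-70 nM final. Reporter substrate 150 μM imipenem, read at 300 nm, 30 °C, 50 mM HEPES pH 7.5. Single-point screen at 100 or 200 μM; Ki from v0/vi vs [I] (0.5–1,000 μM final) assuming competitive inhibition, or Dixon plot. Triplicate.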

[2] = Inhibition of beta-lactamase CphA (unknown origin) expressed in Escherichia coli BL21(DE3) using imipenem as substrate by measuring substrate hydrolysis by spectrophotometric analysis
In short: (§2)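 Enzyme 0.2–0.8 nM in 15 mM cacodylate pH 6.5, no added zinc, pre-incubated 30 min at 21 °C with inhibitor (100 μM screen). Imipenem substrate added from 10 mM stock; hydrolysis at 300 nm, 30 °C. Residual activity vs three uninhibited samples; Ki (1–100 μM inhibitor) by Hanes linearization, competitive model. Triplicate.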

[3] = Inhibition of beta-lactamase VIM4 (unknown origin) expressed in Escherichia coli BL21(DE3) using imipenem as substrate by measuring substrate hydrolysis at 100 uM by spectrophotometric analysis; in short: as §1
[4] = Inhibition of beta-lactamase IMP-1 (unknown origin) expressed in Escherichia coli LZ2310 assessed as potentiation of ceftazidime antibacterial activity by measuring ceftazidime induced diameter of inhibition zone at 40 uM incubated for 18 hrs by disk diffusion method (reference value: 9 mm)
In short: (§3)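 Efflux-deficient E. coli LZ2310 (NorE, MdfA, AcrA knocked out) carrying pLB-II with the cloned MBL gene. Mueller-Hinton, CLSI disk diffusion; antibiotic disks (30 µg cefoxitin for VIM-2, 10 µg ampicillin for VIM-4, 30 µg ceftazidime for NDM-1/IMP-1) loaded with inhibitor in DMSO (≤15 µL). Zone diameter after 18 h, 35 ± 1 °C; DMSO and 220 µg EDTA controls. Triplicate.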

[5] = Inhibition of beta-lactamase NDM1 (unknown origin) expressed in Escherichia coli BL21(DE3) using cefotaxime/nitrocefin as substrate by measuring substrate hydrolysis at 100 uM by spectrophotometric analysis
[6] = Inhibition of beta-lactamase L1 (unknown origin) expressed in Escherichia coli BL21(DE3) using nitrocefin as substrate by measuring substrate hydrolysis at 100 uM preincubated for 30 mins by spectrophotometric analysis
In short: (§4)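 Enzyme 0.2–0.8 nM in 25 mM HEPES pH 7.5 with 50 μM ZnCl2 final, pre-incubated 30 min at 21 °C with inhibitor (100 μM screen). Nitrocefin 100 μM final, read at 482 nm, 30 °C. Residual activity vs three uninhibited samples; Ki (1–100 μM inhibitor) from Hanes linearization, competitive model. Triplicate.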

[7] = Inhibition of beta-lactamase IMP-1 (unknown origin) expressed in Escherichia coli BL21(DE3) using imipenem as substrate by measuring substrate hydrolysis by spectrophotometric analysis; in short: as §1
[8] = Inhibition of beta-lactamase VIM2 (unknown origin) expressed in Escherichia coli BL21(DE3) using imipenem as substrate by measuring substrate hydrolysis at 200 uM by spectrophotometric analysis; in short: as §1
[9] = Inhibition of beta-lactamase NDM1 (unknown origin) expressed in Escherichia coli BL21(DE3) using cefotaxime/nitrocefin as substrate by measuring substrate hydrolysis at 200 uM by spectrophotometric analysis
[10] = Inhibition of beta-lactamase L1 (unknown origin) expressed in Escherichia coli BL21(DE3) using nitrocefin as substrate by measuring substrate hydrolysis preincubated for 30 mins by spectrophotometric analysis; in short: as §4
[11] = Inhibition of beta-lactamase VIM-4 (unknown origin) expressed in Escherichia coli LZ2310 assessed as potentiation of ampicillin antibacterial activity by measuring ampicillin induced diameter of inhibition zone at 40 uM incubated for 18 hrs by disk diffusion method (reference value: 6 mm); in short: as §3
[12] = Inhibition of beta-lactamase L1 (unknown origin) expressed in Escherichia coli BL21(DE3) using nitrocefin as substrate by measuring substrate hydrolysis at 200 uM preincubated for 30 mins by spectrophotometric analysis
[13] = Inhibition of beta-lactamase CphA (unknown origin) expressed in Escherichia coli BL21(DE3) using imipenem as substrate by measuring substrate hydrolysis at 100 uM by spectrophotometric analysis; in short: as §2
[14] = Inhibition of beta-lactamase IMP-1 (unknown origin) expressed in Escherichia coli BL21(DE3) using imipenem as substrate by measuring substrate hydrolysis at 200 uM by spectrophotometric analysis; in short: as §1
[15] = Inhibition of beta-lactamase CphA (unknown origin) expressed in Escherichia coli BL21(DE3) using imipenem as substrate by measuring substrate hydrolysis at 200 uM by spectrophotometric analysis
[16] = Inhibition of beta-lactamase IMP-1 (unknown origin) expressed in Escherichia coli BL21(DE3) using imipenem as substrate by measuring substrate hydrolysis at 100 uM by spectrophotometric analysis; in short: as §1
[17] = Inhibition of beta-lactamase NDM-1 (unknown origin) expressed in Escherichia coli LZ2310 assessed as potentiation of ceftazidime antibacterial activity by measuring ceftazidime induced diameter of inhibition zone at 40 uM incubated for 18 hrs by disk diffusion method (reference value: 15 mm); in short: as §3
[18] = Inhibition of beta-lactamase VIM4 (unknown origin) expressed in Escherichia coli BL21(DE3) using imipenem as substrate by measuring substrate hydrolysis at 200 uM by spectrophotometric analysis; in short: as §1
[19] = Inhibition of beta-lactamase NDM1 (unknown origin) expressed in Escherichia coli BL21(DE3) using cefotaxime/nitrocefin as substrate by measuring substrate hydrolysis by spectrophotometric analysis
In short: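 His-tagged enzyme from E. coli BL21(DE3) pET-15b, affinity-purified, 1-70 nM final. Reporter substrate 120 μM cefotaxime (260 nm) or 100 μM nitrocefin (482 nm), 30 °C, 50 mM HEPES pH 7.5. Inhibitor 0.5–1,000 μM final; competitive Ki from v0/vi vs [I] slope or Dixon plot. Triplicate.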

[20] = Inhibition of beta-lactamase VIM-2 (unknown origin) expressed in Escherichia coli LZ2310 assessed as potentiation of cefoxitin antibacterial activity by measuring cefoxitin induced diameter of inhibition zone at 40 uM incubated for 18 hrs by disk diffusion method (reference value: 14 mm); in short: as §3
[21] = Inhibition of beta-lactamase VIM4 (unknown origin) expressed in Escherichia coli BL21(DE3) using imipenem as substrate by measuring substrate hydrolysis by spectrophotometric analysis; in short: as §1
[22] = Inhibition of beta-lactamase VIM2 (unknown origin) expressed in Escherichia coli BL21(DE3) using imipenem as substrate by measuring substrate hydrolysis by spectrophotometric analysis; in short: as §1

Row | SMILES | inhibition [1] | inhibition [3] | inhibition zone (IZ) [4] [mm] | inhibition [5] | inhibition [6] | inhibition [8] | inhibition [9] | inhibition [13] | inhibition [15] | inhibition [16] | pKi [2] | pKi [7] | pKi [10] | further results
1 | COc1ccc(/C=N/n2c(-c3ccccc3C)n[nH]c2=S)c(O)c1 | 58% | 55% | 9 | 32% | 55% | – | – | – | – | – | 4.49 | 5.05 | – | –
2 | Oc1ccc(/C=N/n2c(-c3cccc4ccccc34)n[nH]c2=S)c(O)c1 | inactive | 32% | 10 | inactive | – | inactive | inactive | – | – | – | 5.40 | 5.00 | 5.70 | inhibition zone (IZ) [11]: 6 mm
3 | Oc1ccc(/C=N/n2c(CC(c3ccccc3)c3ccccc3)n[nH]c2=S)c(O)c1 | – | inactive | – | – | 35% | – | – | inactive | inactive | 35% | – | – | – | inhibition [18]: inactive
4 | S=c1[nH]nc(-c2cccc3ccccc23)n1/N=C/c1ccc(OCc2ccccc2)cc1 | inactive | – | 9 | inactive | – | inactive | inactive | – | – | – | 5.40 | 7.00 | 4.52 | inhibition zone (IZ) [20]: 14 mm; pKi [21]: 5.62
5 | S=c1[nH]nc(-c2cc(Cl)cc(Cl)c2)n1/N=C/c1ccc(OCc2ccccc2)cc1 | inactive | – | 9 | – | – | inactive | – | inactive | inactive | – | – | 7.00 | 4.74 | pKi [21]: 6.22; inhibition zone (IZ) [11]: 6 mm
6 | S=c1[nH]nc(-c2ccc(Cl)cc2)n1/N=C/c1ccc(OCc2ccccc2)cc1 | inactive | inactive | – | – | 40% | inactive | – | – | – | inactive | – | – | – | inhibition zone (IZ) [17]: 15 mm; inhibition [18]: inactive; pKi [19]: 5.39; inhibition [14]: inactive
7 | O=C(O)c1ccccc1/C=N/n1c(-c2ccncc2)n[nH]c1=S | – | 73% | – | – | 32% | – | 50% | inactive | inactive | 45% | – | – | – | –
8 | Cc1ccccc1-c1n[nH]c(=S)n1/N=C/c1ccccc1O | 62% | 38% | – | inactive | inactive | – | inactive | inactive | inactive | 41% | – | – | – | inhibition [12]: inactive

More lines, main results first:

Row | inhibition [1] | inhibition [3] | inhibition zone (IZ) [4] [mm] | inhibition [5] | inhibition [6] | inhibition [8] | inhibition [9] | inhibition [13] | inhibition [15] | inhibition [16] | SMILES | pKi [2] | pKi [7] | pKi [10] | further results
9 | inactive | 62% | – | – | inactive | inactive | 60% | inactive | inactive | inactive | O=C(O)c1ccccc1/C=N/n1c(-c2ccccn2)n[nH]c1=S | – | – | – | inhibition [12]: inactive; inhibition [14]: inactive
10 | 30% | 60% | – | inactive | 40% | – | inactive | inactive | inactive | 33% | Oc1ccc(/C=N/n2c(COc3ccc4ccccc4c3)n[nH]c2=S)c(O)c1 | – | – | – | –
11 | inactive | inactive | – | – | inactive | inactive | – | 30% | – | 30% | S=c1[nH]nc(CC(c2ccccc2)c2ccccc2)n1/N=C/c1ccc(OCc2ccccc2)cc1 | – | – | – | inhibition zone (IZ) [17]: 15 mm; inhibition [12]: inactive; inhibition [18]: inactive
12 | 30% | 47% | – | inactive | 46% | – | inactive | inactive | inactive | 37% | Oc1ccc(/C=N/n2c(Cc3ccccc3)n[nH]c2=S)c(O)c1 | – | – | – | –
13 | – | 63% | – | – | 54% | – | – | inactive | inactive | 67% | Oc1ccc(/C=N/n2c(-c3ccc(Cl)cc3)n[nH]c2=S)c(O)c1 | – | – | – | inhibition zone (IZ) [17]: 15 mm; pKi [19]: 5.51
14 | inactive | inactive | – | inactive | inactive | inactive | inactive | inactive | inactive | 60% | S=c1[nH]nc(-c2ccccc2)n1/N=C/c1ccccc1 | – | – | – | inhibition [12]: inactive; inhibition [18]: inactive
15 | – | – | 9 | inactive | – | – | inactive | – | – | – | Cc1ccccc1-c1n[nH]c(=S)n1/N=C/c1cccc(-c2cccc(C(=O)O)c2)c1 | 4.40 | 5.05 | 6.05 | pKi [22]: 5.96; inhibition zone (IZ) [20]: 14 mm; pKi [21]: 6.52; inhibition zone (IZ) [11]: 6 mm
16 | – | – | 9 | – | – | – | – | – | – | inactive | O=C(O)c1ccccc1/C=N/n1c(C(c2ccccc2)c2ccccc2)n[nH]c1=S | 4.89 | – | 7.00 | inhibition zone (IZ) [17]: 15 mm; inhibition zone (IZ) [20]: 14 mm; pKi [19]: 5.39; pKi [21]: 5.05; inhibition [14]: inactive
17 | inactive | – | 9 | inactive | – | inactive | inactive | – | – | – | Cc1ccccc1-c1n[nH]c(=S)n1/N=C/c1ccccc1[N+](=O)[O-] | 5.30 | 4.96 | 4.52 | pKi [21]: 5.62; inhibition zone (IZ) [11]: 6 mm
18 | – | 57% | 9 | inactive | 59% | – | inactive | – | – | – | Cc1ccccc1-c1n[nH]c(=S)n1/N=C/c1ccc(C(=O)O)cc1 | 4.51 | 4.96 | – | pKi [22]: 4.96; inhibition zone (IZ) [20]: 14 mm

Reference: ChEMBL document CHEMBL4706580, “4-Amino-1,2,4-triazole-3-thione-derived Schiff bases as metallo-β-lactamase inhibitors” (Eur J Med Chem, 2020)
